ChEMBL document CHEMBL1153079, “Synthesis and biological evaluation of 3',4',5'-trimethoxychalcone analogues as inhibitors of nitric oxide production and tumor cell proliferation” (Bioorg Med Chem, 2009)
Values belong to the molecule of their own block, whether it stands above or below them.

Legend:
Assay type in all cases: functional, cell-based
[1] = tested on: HepG2; assay: Growth inhibition of human HepG2 cells after 48 hrs by MTT assay; conditions: HepG2, 48 h
Procedure, shortened: (§1)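 Cells were from ATCC and grown in RPMI-1640 with 10% fetal calf serum, antibiotics and L-glutamine. Growth was read by MTT after continuous compound exposure, against a DMSO vehicle control, up to a maximum of 100 µM. IC50 came from sigmoidal variable-slope dose–response curves. Triplicates were run in three independent experiments, reported as mean ± SD.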

[2] = tested on: COLO 205; assay: Growth inhibition of human COLO205 cells after 48 hrs by MTT assay; conditions: COLO 205, 48 h; procedure, shortened: as §1
[3] = tested on: Peritoneal macrophage cell; assay: Inhibition of nitric oxide production in LPS/IFN-gamma-stimulated BALB/c mouse peritoneal macrophages by Griess method
Procedure, shortened: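 Murine peritoneal macrophages were stimulated with LPS (E. coli 055:B5) plus recombinant IFN-γ, and NO in the medium was measured with Griess reagent. Cell viability under the same conditions was checked by MTT. IC50 came from sigmoidal variable-slope dose–response curves. Triplicates were repeated three times (n = 9), reported as mean ± SD.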

SMILES: COc1cc(C(=O)/C=C/c2cccc(O)c2)cc(OC)c1OC
IC50 [1]: 94 µM
IC50 [2]: 49 µM
IC50 [3]: 13.5 µM

SMILES: COc1cc(C(=O)/C=C/c2ccc(C=O)cc2)cc(OC)c1OC
IC50 [1]: > 100 µM
IC50 [2]: 68.8 µM
IC50 [3]: > 50 µM

SMILES: COc1cc(/C=C/C(=O)c2cc(OC)c(OC)c(OC)c2)ccc1O
IC50 [1]: > 100 µM
IC50 [2]: > 100 µM
IC50 [3]: 0.3 µM

SMILES: COc1cc(C(=O)/C=C/c2cc([N+](=O)[O-])ccc2O)cc(OC)c1OC
IC50 [1]: > 100 µM
IC50 [2]: 76 µM
IC50 [3]: 4.4 µM

SMILES: COc1cc(C(=O)/C=C/c2ccccc2C=O)cc(OC)c1OC
IC50 [1]: > 100 µM
IC50 [2]: 88 µM
IC50 [3]: 27 µM

SMILES: COc1cc(C(=O)/C=C/c2ccc(Br)cc2)cc(OC)c1OC
IC50 [1]: 80 µM
IC50 [2]: 22.5 µM
IC50 [3]: 20 µM

SMILES: COc1cc(C(=O)/C=C/c2ccc([N+](=O)[O-])cc2)cc(OC)c1OC
IC50 [1]: > 100 µM
IC50 [2]: 43 µM
IC50 [3]: 30 µM

SMILES: COc1cc(C(=O)/C=C/c2cc(O)ccc2O)cc(OC)c1OC
IC50 [1]: > 100 µM
IC50 [2]: > 100 µM
IC50 [3]: > 50 µM

SMILES: COc1ccc(/C=C/C(=O)c2cc(OC)c(OC)c(OC)c2)c(OC)c1
IC50 [1]: > 100 µM
IC50 [2]: 82.5 µM
IC50 [3]: > 50 µM

SMILES: COc1cc(C(=O)/C=C/c2cccc(C=O)c2)cc(OC)c1OC
IC50 [1]: > 100 µM
IC50 [2]: 22.5 µM
IC50 [3]: > 50 µM

Stronger by IC50 [1], values ahead:

IC50 [1]: 52 µM
IC50 [2]: 41.5 µM
SMILES: COc1cc(C(=O)/C=C/c2ccc(C)cc2)cc(OC)c1OC
IC50 [3]: 4.5 µM

IC50 [1]: 49.5 µM
IC50 [2]: 46.4 µM
SMILES: COc1ccc(/C=C/C(=O)c2cc(OC)c(OC)c(OC)c2)cc1
IC50 [3]: 7.6 µM

IC50 [1]: 30 µM
IC50 [2]: 75 µM
SMILES: COc1cc(C(=O)/C=C/c2ccc(N(C)C)cc2)cc(OC)c1OC
IC50 [3]: 27 µM

IC50 [1]: 22 µM
IC50 [2]: 25.7 µM
SMILES: COc1cc(C(=O)/C=C/c2ccc(F)cc2)cc(OC)c1OC
IC50 [3]: 17.6 µM

IC50 [1]: 20.3 µM
IC50 [2]: > 100 µM
SMILES: COc1ccc(/C=C/C(=O)c2cc(OC)c(OC)c(OC)c2)cc1OC
IC50 [3]: 4.5 µM

IC50 [1]: 19.6 µM
IC50 [2]: 19.2 µM
SMILES: COc1cc(/C=C/C(=O)c2cc(OC)c(OC)c(OC)c2)cc(OC)c1OC
IC50 [3]: 2.8 µM

IC50 [1]: 16.1 µM
IC50 [2]: 18.6 µM
SMILES: COc1cc(OC)c(OC)cc1/C=C/C(=O)c1cc(OC)c(OC)c(OC)c1
IC50 [3]: 4.6 µM

IC50 [1]: 16 µM
IC50 [2]: 29.7 µM
SMILES: COc1cc(C(=O)/C=C/c2ccc(O)cc2)cc(OC)c1OC
IC50 [3]: 5 µM

IC50 [1]: 14.9 µM
IC50 [2]: 19.8 µM
SMILES: COc1cc(C(=O)/C=C/c2ccc(O)c(O)c2)cc(OC)c1OC
IC50 [3]: 1.5 µM

IC50 [1]: 13.5 µM
IC50 [2]: 13 µM
SMILES: COc1cccc(/C=C/C(=O)c2cc(OC)c(OC)c(OC)c2)c1O
IC50 [3]: 3 µM

IC50 [1]: 11.5 µM
IC50 [2]: 13.2 µM
SMILES: COc1cccc(/C=C/C(=O)c2cc(OC)c(OC)c(OC)c2)c1OC
IC50 [3]: 2.4 µM

IC50 [1]: 10.6 µM
IC50 [2]: 11.2 µM
SMILES: COc1ccc(/C=C/C(=O)c2cc(OC)c(OC)c(OC)c2)cc1O
IC50 [3]: 1.3 µM

IC50 [1]: 1.8 µM
IC50 [2]: 2.2 µM
SMILES: COc1cccc(/C=C/C(=O)c2cc(OC)c(OC)c(OC)c2)c1
IC50 [3]: 0.3 µM
